Test results: ChEMBL document CHEMBL1770075, “Thermal solvent-free synthesis of novel pyrazolyl chalcones and pyrazolines as potential antimicrobial agents” (2011)
In brackets after ≈: the same amount, converted by molar mass.

Assays:
[1] = system: Trichophyton mentagrophytes; experiment: Antifungal activity against Trichophyton mentagrophytes after 48 hrs; format: functional
How it was run: (§1)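 Broth with two-fold serial dilutions of compound was inoculated with 1.6 × 10⁴–6 × 10⁴ c.f.u/ml and incubated at 35 °C. MIC is the lowest concentration that arrests growth. For MFC, 0.1 ml was spread on agar, colonies were counted after 48 h at 35 °C, and the endpoint was the lowest concentration killing 99.9%.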

[2] = system: Talaromyces marneffei; experiment: Antifungal activity against Penicillium marneffei after 48 hrs; format: functional; how it was run: as §1
[3] = system: Talaromyces marneffei; experiment: Antifungal activity against Penicillium marneffei after 48 hrs by Halo zone test; format: functional
[4] = system: Candida albicans; experiment: Antifungal activity against Candida albicans after 48 hrs by Halo zone test; format: functional
[5] = system: Candida albicans; experiment: Antifungal activity against Candida albicans after 48 hrs; format: functional; how it was run: as §1
[6] = system: Aspergillus fumigatus; experiment: Antifungal activity against Aspergillus fumigatus after 48 hrs; format: functional; how it was run: as §1
[7] = system: Trichophyton mentagrophytes; experiment: Antifungal activity against Trichophyton mentagrophytes after 48 hrs by Halo zone test; format: functional
[8] = system: Aspergillus fumigatus; experiment: Antifungal activity against Aspergillus fumigatus after 48 hrs by Halo zone test; format: functional
[9] = system: Streptococcus pyogenes; experiment: Bactericidal activity against clinical isolate of Streptococcus pyogenes after 18 to 24 hrs by colony counting method; format: functional
[10] = system: Pseudomonas aeruginosa; experiment: Bactericidal activity against Pseudomonas aeruginosa ATCC 27853 after 18 to 24 hrs by colony counting method; format: functional
How it was run: (§2)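 Colonies were counted after 18–24 h at 35 °C. MBC is the lowest concentration that kills 99.9% of the inoculum.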

[11] = system: Talaromyces marneffei; experiment: Antifungal activity against Penicillium marneffei after 48 hrs by agar diffusion method; format: functional
[12] = system: Streptococcus pyogenes; experiment: Antibacterial activity against clinical isolate of Streptococcus pyogenes after 24 hrs by broth dilution method; format: functional
[13] = system: Klebsiella pneumoniae; experiment: Antibacterial activity against clinical isolate of Klebsiella pneumoniae after 24 hrs by broth dilution method; format: functional
[14] = system: Aspergillus fumigatus; experiment: Antifungal activity against Aspergillus fumigatus after 48 hrs by agar diffusion method; format: functional
[15] = system: Staphylococcus aureus; experiment: Antibacterial activity against methicillin-resistant Staphylococcus aureus after 24 hrs by disk diffusion method; format: functional
[16] = system: Klebsiella pneumoniae; experiment: Antibacterial activity against clinical isolate of Klebsiella pneumoniae after 24 hrs by disk diffusion method; format: functional
[17] = system: Candida albicans; experiment: Antifungal activity against Candida albicans after 48 hrs by agar diffusion method; format: functional
[18] = system: Escherichia coli; experiment: Antibacterial activity against Escherichia coli ATCC 25922 after 24 hrs by broth dilution method; format: functional; settings: ATCC 25922, 24 h
[19] = system: Klebsiella pneumoniae; experiment: Bactericidal activity against clinical isolate of Klebsiella pneumoniae after 18 to 24 hrs by colony counting method; format: functional
[20] = system: Pseudomonas aeruginosa; experiment: Antibacterial activity against Pseudomonas aeruginosa ATCC 27853 after 24 hrs by disk diffusion method; format: functional
[21] = system: Trichophyton mentagrophytes; experiment: Antifungal activity against Trichophyton mentagrophytes after 48 hrs by agar diffusion method; format: functional
[22] = system: Escherichia coli; experiment: Antibacterial activity against Escherichia coli ATCC 25922 after 24 hrs by disk diffusion method; format: functional
[23] = system: Pseudomonas aeruginosa; experiment: Antibacterial activity against Pseudomonas aeruginosa ATCC 27853 after 24 hrs by broth dilution method; format: functional; settings: ATCC 27853, 24 h
[24] = system: Staphylococcus aureus; experiment: Bactericidal activity against methicillin-resistant Staphylococcus aureus after 18 to 24 hrs by colony counting method; format: functional; how it was run: as §2
[25] = system: Staphylococcus aureus; experiment: Antibacterial activity against methicillin-resistant Staphylococcus aureus after 24 hrs by broth dilution method; format: functional
[26] = system: Streptococcus pyogenes; experiment: Antibacterial activity against clinical isolate of Streptococcus pyogenes after 24 hrs by disk diffusion method; format: functional
[27] = system: Escherichia coli; experiment: Bactericidal activity against Escherichia coli ATCC 25922 after 18 to 24 hrs by colony counting method; format: functional; how it was run: as §2
[28] = system: Streptococcus pyogenes; experiment: Antibacterial activity against clinical isolate of Streptococcus pyogenes after 24 hrs at 30 ug by Halo zone test; settings: read-out: DIZ
[29] = system: Pseudomonas aeruginosa; experiment: microbe, parasite or virus in culture; settings: ATCC 27853, 24 h, read-out: DIZ
[30] = system: Klebsiella pneumoniae; experiment: Antibacterial activity against clinical isolate of Klebsiella pneumoniae at 30 ug after 24 hrs by Halo zone test; settings: read-out: DIZ
[31] = system: Staphylococcus aureus; experiment: Antibacterial activity against methicillin-resistant Staphylococcus aureus at 30 ug after 24 hrs by Halo zone test; settings: read-out: DIZ

Row | SMILES | MFC [1] [µg/mL] | MIC [1] [µg/mL] | MFC [2] [µg/mL] | MIC [2] [µg/mL] | diameter of the inhibition zone (DIZ) [3] [mm] | diameter of the inhibition zone (DIZ) [4] [mm] | MFC [5] [µg/mL] | MIC [5] [µg/mL] | MFC [6] [µg/mL] | MIC [6] [µg/mL] | diameter of the inhibition zone (DIZ) [7] [mm] | diameter of the inhibition zone (DIZ) [8] [mm] | MBC [9] [µg/mL] | MBC [10] [µg/mL] | diameter of the inhibition zone (DIZ) [11] [mm] | MIC [12] [µg/mL] | MIC [13] [µg/mL] | diameter of the inhibition zone (DIZ) [14] [mm] | MBC [24] [µg/mL] | MBC [27] [µg/mL] | also measured
1 | OC(Cn1cncn1)(Cn1cncn1)c1ccc(F)cc1F [FLUCONAZOLE] | 12.5 (≈ 40.8 µM) | 6.25 (≈ 20.4 µM) | 12.5 (≈ 40.8 µM) | 6.5 (≈ 21.2 µM) | 18 | 20 | 12.5 (≈ 40.8 µM) | 6.25 (≈ 20.4 µM) | 12.5 (≈ 40.8 µM) | 6.5 (≈ 21.2 µM) | 19 | 20 | – | – | – | – | – | – | – | – | –
2 | Cc1nn(-c2ccccc2)c(Cl)c1/C=C/C(=O)C1C(=O)NC(=S)NC1=O | 50 (≈ 129 µM) | 25 (≈ 64.3 µM) | 100 (≈ 257 µM) | 25 (≈ 64.3 µM) | – | – | 50 (≈ 129 µM) | 25 (≈ 64.3 µM) | 50 (≈ 129 µM) | 25 (≈ 64.3 µM) | – | – | 100 (≈ 257 µM) | 100 (≈ 257 µM) | 14.1 | 25 (≈ 64.3 µM) | 25 (≈ 64.3 µM) | 17.9 | 50 (≈ 129 µM) | 100 (≈ 257 µM) | diameter of the inhibition zone (DIZ) [15]: 17.1 mm; diameter of the inhibition zone (DIZ) [16]: 15.4 mm; diameter of the inhibition zone (DIZ) [17]: 20.4 mm; MIC [18]: 50 µg/mL (≈ 129 µM); MBC [19]: 50 µg/mL (≈ 129 µM); diameter of the inhibition zone (DIZ) [20]: 22.1 mm; diameter of the inhibition zone (DIZ) [21]: 17.1 mm; diameter of the inhibition zone (DIZ) [22]: 20.7 mm; MIC [23]: 25 µg/mL (≈ 64.3 µM); MIC [25]: 25 µg/mL (≈ 64.3 µM); diameter of the inhibition zone (DIZ) [26]: 18.4 mm
3 | COC1=CC(=O)C[C@@H](C)[C@]12Oc1c(Cl)c(OC)cc(OC)c1C2=O [GRISEOFULVIN] | 25 (≈ 70.9 µM) | 6.25 (≈ 17.7 µM) | 25 (≈ 70.9 µM) | 12.5 (≈ 35.4 µM) | 20 | 30 | 12.5 (≈ 35.4 µM) | 6.25 (≈ 17.7 µM) | 25 (≈ 70.9 µM) | 12.5 (≈ 35.4 µM) | 24 | 27 | – | – | – | – | – | – | – | – | –
4 | Cc1nn(-c2ccccc2)c(Cl)c1C1CC(C2C(=O)NC(=S)NC2=O)=NN1 (stereo not given) | 100 (≈ 248 µM) | 25 (≈ 62.1 µM) | > 100 | > 100 | – | – | 100 (≈ 248 µM) | 50 (≈ 124 µM) | 100 (≈ 248 µM) | 25 (≈ 62.1 µM) | – | – | 100 (≈ 248 µM) | 100 (≈ 248 µM) | 13.1 | 50 (≈ 124 µM) | 50 (≈ 124 µM) | 16.2 | > 100 | 100 (≈ 248 µM) | diameter of the inhibition zone (DIZ) [15]: 14.2 mm; diameter of the inhibition zone (DIZ) [16]: 14.4 mm; diameter of the inhibition zone (DIZ) [17]: 20.2 mm; MIC [18]: 50 µg/mL (≈ 124 µM); MBC [19]: > 100 µg/mL; diameter of the inhibition zone (DIZ) [20]: 18.2 mm; diameter of the inhibition zone (DIZ) [21]: 15.8 mm; diameter of the inhibition zone (DIZ) [22]: 19.1 mm; MIC [23]: 50 µg/mL (≈ 124 µM); MIC [25]: 100 µg/mL (≈ 248 µM); diameter of the inhibition zone (DIZ) [26]: 15.2 mm
5 | O=C(O)c1cn(C2CC2)c2cc(N3CCNCC3)c(F)cc2c1=O [CIPROFLOXACIN] | – | – | – | – | – | – | – | – | – | – | – | – | – | 25 (≈ 75.4 µM) | – | – | – | – | 50 (≈ 151 µM) | 50 (≈ 151 µM) | zone of inhibition at 30 µg/disc [28]: 24 mm; zone of inhibition at 30 µg/disc [29]: 32 mm; zone of inhibition at 30 µg/disc [30]: 18 mm; zone of inhibition at 30 µg/disc [31]: 25 mm
